In ChEMBL document CHEMBL1142293, “Thiol-based angiotensin-converting enzyme 2 inhibitors: P1 modifications for the exploration of the S1 subsite” (Bioorg Med Chem Lett, 2008):

Key:
Conditions in all cases: read-out: Ki app
Neprilysin = Neprilysin (Homo sapiens, UniProt P08473); test: Inhibition of human recombinant NEP by fluorescence assay
Outline: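 Recombinant human NEP at 0.15 nM was assayed with 2 μM FAM-[…]TAMRA)-NH2 substrate. Inhibitor was pre-incubated, then substrate added. Fluorescence gave Ki App, with average %CV 43%.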

[1] = target: Angiotensin-converting enzyme 2 (Homo sapiens, UniProt Q9BYF1); test: Inhibition of human recombinant ACE2 by fluorescence assay
Outline: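 Fluorescence assay with 0.4 nM recombinant human ACE2 and 30 μM MCA-Tyr-Val-Ala-Asp-Ala-Pro-Lys(DNP)-OH substrate. Pre-incubation with inhibitor preceded substrate addition. Apparent Ki was reported, with average %CV 45%. Thiols were diluted from 10 mM stocks in 50% aqueous acetonitrile just before assay.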

Carboxypeptidase A1 = target: T1, Carboxypeptidase A1 (Homo sapiens, UniProt P15085); test: Inhibition of human recombinant carboxy peptidase A1 by fluorescence assay
T1 sequence (P15085 whole entry): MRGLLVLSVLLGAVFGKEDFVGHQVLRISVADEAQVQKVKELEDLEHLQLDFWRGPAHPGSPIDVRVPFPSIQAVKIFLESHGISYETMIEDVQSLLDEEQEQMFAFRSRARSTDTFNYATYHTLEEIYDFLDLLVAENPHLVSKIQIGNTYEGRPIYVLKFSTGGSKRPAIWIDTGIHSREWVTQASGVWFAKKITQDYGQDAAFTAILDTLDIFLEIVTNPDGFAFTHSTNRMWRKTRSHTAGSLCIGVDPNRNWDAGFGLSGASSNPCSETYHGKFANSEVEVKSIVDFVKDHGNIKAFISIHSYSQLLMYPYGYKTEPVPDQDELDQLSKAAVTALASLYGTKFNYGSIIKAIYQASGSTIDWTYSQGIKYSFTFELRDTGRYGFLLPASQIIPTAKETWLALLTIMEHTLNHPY

[2] = target: Angiotensin-converting enzyme (Homo sapiens, UniProt P12821); test: Inhibition of human recombinant ACE by fluorescence assay
Outline: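 Recombinant human ACE at 0.5 nM was incubated with 10 μM MCA-Ala-Ser-Asp-Lys-Dap(DNP)-OH substrate. Buffer was 1 μM Zn(OAc)2, 100 μM TCEP reducing agent, 50 mM Hepes, 300 μM CHAPS and 300 mM NaCl, pH 7.5. Inhibitor was pre-incubated before substrate was added. Fluorescence read-out gave apparent Ki.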

Angiotensin-converting enzyme 2, sequence (Q9BYF1 whole entry): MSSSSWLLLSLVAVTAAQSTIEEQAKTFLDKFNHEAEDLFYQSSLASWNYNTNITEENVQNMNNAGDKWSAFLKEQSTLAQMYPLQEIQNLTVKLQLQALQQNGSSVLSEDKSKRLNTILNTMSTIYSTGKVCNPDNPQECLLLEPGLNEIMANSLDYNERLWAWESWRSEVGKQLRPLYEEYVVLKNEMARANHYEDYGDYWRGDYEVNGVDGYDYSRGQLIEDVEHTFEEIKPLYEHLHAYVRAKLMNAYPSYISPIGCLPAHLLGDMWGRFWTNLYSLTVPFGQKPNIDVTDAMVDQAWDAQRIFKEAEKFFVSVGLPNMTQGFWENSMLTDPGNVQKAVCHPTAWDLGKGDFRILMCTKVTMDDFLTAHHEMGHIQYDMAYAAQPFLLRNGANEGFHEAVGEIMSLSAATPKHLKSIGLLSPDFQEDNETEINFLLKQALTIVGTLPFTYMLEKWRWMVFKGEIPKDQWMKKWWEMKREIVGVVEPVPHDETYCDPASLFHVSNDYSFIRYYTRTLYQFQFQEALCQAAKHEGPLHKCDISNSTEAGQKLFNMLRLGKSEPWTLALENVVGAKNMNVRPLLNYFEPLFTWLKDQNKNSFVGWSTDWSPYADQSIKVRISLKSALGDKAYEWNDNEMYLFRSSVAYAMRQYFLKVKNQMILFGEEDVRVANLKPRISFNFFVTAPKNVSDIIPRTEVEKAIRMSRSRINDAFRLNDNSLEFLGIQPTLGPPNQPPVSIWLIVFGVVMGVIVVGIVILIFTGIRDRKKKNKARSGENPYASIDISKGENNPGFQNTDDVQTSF
Angiotensin-converting enzyme, sequence (P12821 whole entry): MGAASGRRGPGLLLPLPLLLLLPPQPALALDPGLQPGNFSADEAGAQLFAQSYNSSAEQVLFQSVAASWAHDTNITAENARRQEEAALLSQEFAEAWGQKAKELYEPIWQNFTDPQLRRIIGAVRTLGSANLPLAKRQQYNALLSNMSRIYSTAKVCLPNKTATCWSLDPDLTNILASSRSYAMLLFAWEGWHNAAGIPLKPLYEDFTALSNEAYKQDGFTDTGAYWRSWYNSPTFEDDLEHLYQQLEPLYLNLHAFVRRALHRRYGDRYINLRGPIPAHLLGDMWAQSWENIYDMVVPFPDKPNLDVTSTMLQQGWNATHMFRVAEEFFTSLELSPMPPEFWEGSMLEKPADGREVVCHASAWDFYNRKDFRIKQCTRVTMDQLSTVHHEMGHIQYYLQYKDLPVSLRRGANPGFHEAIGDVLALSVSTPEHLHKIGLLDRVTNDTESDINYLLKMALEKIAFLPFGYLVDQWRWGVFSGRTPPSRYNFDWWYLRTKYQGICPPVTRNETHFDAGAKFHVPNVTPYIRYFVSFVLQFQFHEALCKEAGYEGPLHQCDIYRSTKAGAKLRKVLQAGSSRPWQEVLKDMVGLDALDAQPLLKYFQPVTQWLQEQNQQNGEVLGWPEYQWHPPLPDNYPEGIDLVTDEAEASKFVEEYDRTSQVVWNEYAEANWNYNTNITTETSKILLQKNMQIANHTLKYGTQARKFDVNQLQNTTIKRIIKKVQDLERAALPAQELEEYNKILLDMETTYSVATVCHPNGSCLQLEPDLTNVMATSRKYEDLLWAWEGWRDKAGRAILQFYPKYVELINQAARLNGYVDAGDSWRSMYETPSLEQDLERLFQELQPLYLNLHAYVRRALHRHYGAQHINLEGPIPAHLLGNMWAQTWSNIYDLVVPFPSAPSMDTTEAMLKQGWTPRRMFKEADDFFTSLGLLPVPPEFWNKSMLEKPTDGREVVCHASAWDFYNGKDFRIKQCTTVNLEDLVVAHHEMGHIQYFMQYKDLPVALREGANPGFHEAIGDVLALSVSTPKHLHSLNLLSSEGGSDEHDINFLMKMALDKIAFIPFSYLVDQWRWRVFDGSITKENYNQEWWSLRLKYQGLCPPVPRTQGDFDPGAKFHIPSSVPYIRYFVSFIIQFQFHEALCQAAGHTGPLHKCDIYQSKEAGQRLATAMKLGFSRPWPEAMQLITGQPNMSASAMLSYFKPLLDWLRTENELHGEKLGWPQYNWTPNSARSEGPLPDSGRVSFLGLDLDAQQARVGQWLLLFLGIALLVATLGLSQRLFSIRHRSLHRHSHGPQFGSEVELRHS
Neprilysin, sequence (P08473 whole entry): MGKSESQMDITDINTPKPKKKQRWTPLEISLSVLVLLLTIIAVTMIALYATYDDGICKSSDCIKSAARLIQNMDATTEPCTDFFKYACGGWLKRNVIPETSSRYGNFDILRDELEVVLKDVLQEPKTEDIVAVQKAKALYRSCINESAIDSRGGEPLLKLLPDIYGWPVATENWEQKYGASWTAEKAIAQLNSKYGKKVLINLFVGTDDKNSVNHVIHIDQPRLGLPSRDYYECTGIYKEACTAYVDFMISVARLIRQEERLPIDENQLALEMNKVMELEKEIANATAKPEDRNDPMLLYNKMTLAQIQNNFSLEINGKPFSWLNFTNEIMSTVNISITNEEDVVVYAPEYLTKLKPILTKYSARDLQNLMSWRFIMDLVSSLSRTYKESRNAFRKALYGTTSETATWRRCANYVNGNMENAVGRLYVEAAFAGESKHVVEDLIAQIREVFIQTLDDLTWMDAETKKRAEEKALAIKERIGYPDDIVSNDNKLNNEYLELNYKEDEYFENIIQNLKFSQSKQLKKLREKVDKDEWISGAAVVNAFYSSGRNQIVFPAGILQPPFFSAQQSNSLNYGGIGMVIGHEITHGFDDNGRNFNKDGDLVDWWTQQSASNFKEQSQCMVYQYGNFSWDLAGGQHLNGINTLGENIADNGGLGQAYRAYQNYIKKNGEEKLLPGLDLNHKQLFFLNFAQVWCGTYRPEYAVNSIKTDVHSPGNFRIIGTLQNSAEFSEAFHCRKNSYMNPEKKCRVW

Structure (SMILES) | Ki (Neprilysin) | Ki [1] | Ki (Carboxypeptidase A1) | Ki [2]
O=C(N[C@@H](Cc1ccc(-c2ccccc2)cc1)C(=O)O)[C@H](S)Cc1ccccc1 | 0.0013 µM | 1.4 µM | 0.31 µM | 0.52 µM
CC[C@@H](C)[C@H](S)C(=O)N[C@@H](Cc1ccc(-c2ccccc2)cc1)C(=O)O | 0.027 µM | 0.0015 µM | 11 µM | 0.49 µM
O=C(O)[C@H](Cc1ccc(-c2ccccc2)cc1)NC(=O)[C@@H](S)C1CCCCC1 | 1.3 µM | 0.065 µM | 12 µM | 13 µM
O=C(O)[C@H](Cc1ccc(-c2ccccc2)cc1)NC(=O)[C@@H](S)C1CCC1 | 0.0054 µM | 0.0024 µM | 12 µM | 0.62 µM
CCCC[C@H](S)C(=O)N[C@@H](Cc1ccc(-c2ccccc2)cc1)C(=O)O | 0.0012 µM | 0.0018 µM | 8.9 µM | 0.0093 µM
CC[C@H](S)C(=O)N[C@@H](Cc1ccc(-c2ccccc2)cc1)C(=O)O | 0.0008 µM | 0.0014 µM | 9.3 µM | 0.0086 µM
C[C@H](S)C(=O)N[C@@H](Cc1ccc(-c2ccccc2)cc1)C(=O)O | 0.023 µM | 0.0069 µM | 14 µM | 0.021 µM
O=C(CS)N[C@@H](Cc1ccc(-c2ccccc2)cc1)C(=O)O | 0.013 µM | 0.32 µM | 1.7 µM | 0.016 µM
CC[C@H](C)[C@H](S)C(=O)N[C@@H](Cc1ccc(-c2ccccc2)cc1)C(=O)O | 0.0024 µM | 0.0016 µM | 15 µM | 0.2 µM
CC(C)[C@H](S)C(=O)N[C@@H](Cc1ccc(-c2ccccc2)cc1)C(=O)O | 0.013 µM | 0.0015 µM | 17 µM | 0.2 µM
CC(C)(C)C[C@H](S)C(=O)N[C@@H](Cc1ccc(-c2ccccc2)cc1)C(=O)O | 0.0026 µM | 0.0071 µM | 22 µM | 2.7 µM
O=C(O)[C@H](Cc1ccc(-c2ccccc2)cc1)NC(=O)[C@@H](S)CC1CCCCC1 | 0.13 µM | 0.42 µM | 17 µM | 0.84 µM
CC(C)C[C@H](S)C(=O)N[C@@H](Cc1ccc(-c2ccccc2)cc1)C(=O)O | 0.00028 µM | 0.0014 µM | 11 µM | 0.0032 µM
O=C(O)[C@H](Cc1ccc(-c2ccccc2)cc1)NC(=O)[C@@H](S)Cc1ccc2ccccc2c1 | 0.14 µM | 0.55 µM | 32 µM | 0.21 µM
O=C(O)[C@H](Cc1ccc(-c2ccccc2)cc1)NC(=O)[C@@H](S)Cc1ccccc1 | 0.0011 µM | 0.086 µM | 1.2 µM | 0.03 µM
O=C(O)[C@H](Cc1ccc(-c2ccccc2)cc1)NC(=O)[C@@H](S)CCc1ccccc1 | 0.0026 µM | 0.86 µM | 5 µM | 0.093 µM
CC(C)(S)C(=O)N[C@@H](Cc1ccc(-c2ccccc2)cc1)C(=O)O | 0.73 µM | 2.3 µM | – | 3.4 µM
O=C(O)[C@H](Cc1ccc(-c2ccccc2)cc1)NC(=O)[C@@H](S)C1CCCC1 | 0.038 µM | 0.0018 µM | 12 µM | 0.7 µM
O=C(O)[C@H](Cc1ccc(-c2ccccc2)cc1)NC(=O)[C@@H](S)c1ccccc1 | 0.41 µM | 0.084 µM | – | > 10 µM
